Results reported in ChEMBL document CHEMBL1133565 (J Med Chem, 2000).

Tests used:
[1] = target: T1, Sodium-dependent noradrenaline transporter (Homo sapiens, UniProt P23975); assay: Inhibition of reuptake of [3H]-NE (20 nM) by norepinephrine transporter
Target sequence in this assay (P23975 whole entry): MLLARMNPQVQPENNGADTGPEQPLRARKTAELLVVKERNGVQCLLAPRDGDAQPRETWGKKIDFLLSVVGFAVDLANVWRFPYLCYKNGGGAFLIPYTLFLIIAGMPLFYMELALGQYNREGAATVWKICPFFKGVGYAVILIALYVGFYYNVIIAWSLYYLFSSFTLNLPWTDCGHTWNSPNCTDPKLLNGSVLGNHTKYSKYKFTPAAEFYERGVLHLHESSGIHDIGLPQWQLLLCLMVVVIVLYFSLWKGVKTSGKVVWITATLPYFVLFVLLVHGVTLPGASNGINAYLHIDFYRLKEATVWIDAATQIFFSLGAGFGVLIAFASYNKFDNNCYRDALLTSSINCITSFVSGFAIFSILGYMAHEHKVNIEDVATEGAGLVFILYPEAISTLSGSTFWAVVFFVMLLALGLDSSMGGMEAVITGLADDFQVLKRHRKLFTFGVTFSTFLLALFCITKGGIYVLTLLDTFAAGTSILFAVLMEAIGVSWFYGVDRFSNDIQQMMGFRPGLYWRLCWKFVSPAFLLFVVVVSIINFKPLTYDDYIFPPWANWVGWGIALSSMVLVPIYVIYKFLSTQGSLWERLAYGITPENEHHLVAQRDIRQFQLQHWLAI

[2] = target: T2, Sodium-dependent serotonin transporter (Homo sapiens, UniProt P31645); assay: Binding affinity against cloned serotonin human transporter using 40-80 PM [125I]RTI
In short: (§1)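 Membranes from cells expressing recombinant human transporters: DAT in C6 cells, later HEK293; SERT and NET in HEK293. Cells lysed (2 mM HEPES, 1 mM EDTA), spun at 30000g, resuspended in 0.32 M sucrose, about 15 µg protein. GF/C filtration. Duplicates; IC50 converted to Ki by Cheng-Prusoff.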
Target sequence in this assay (P31645 whole entry): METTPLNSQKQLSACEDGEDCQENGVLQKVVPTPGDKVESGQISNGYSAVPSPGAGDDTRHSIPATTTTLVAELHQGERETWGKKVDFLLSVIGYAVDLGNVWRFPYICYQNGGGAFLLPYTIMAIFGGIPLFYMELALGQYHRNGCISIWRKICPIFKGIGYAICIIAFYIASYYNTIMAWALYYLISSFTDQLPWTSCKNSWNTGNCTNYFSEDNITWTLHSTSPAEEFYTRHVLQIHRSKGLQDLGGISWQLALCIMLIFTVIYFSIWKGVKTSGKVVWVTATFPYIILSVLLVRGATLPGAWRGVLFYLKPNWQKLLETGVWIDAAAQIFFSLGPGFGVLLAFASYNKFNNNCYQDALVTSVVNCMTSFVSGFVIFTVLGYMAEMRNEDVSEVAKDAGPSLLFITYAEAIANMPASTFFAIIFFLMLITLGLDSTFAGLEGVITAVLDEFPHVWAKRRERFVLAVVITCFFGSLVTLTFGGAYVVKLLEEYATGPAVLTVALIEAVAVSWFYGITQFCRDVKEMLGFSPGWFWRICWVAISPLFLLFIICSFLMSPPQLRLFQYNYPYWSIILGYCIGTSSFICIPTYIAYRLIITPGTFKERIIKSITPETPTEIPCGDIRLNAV

[3] = target: T2, Sodium-dependent serotonin transporter; assay: Ratio of serotonin uptake to serotonin binding
Target sequence in this assay (P31645 whole entry, looked up): as the sequence (P31645 whole entry) above

[4] = target: T1, Sodium-dependent noradrenaline transporter; assay: Binding affinity against norepinephrine cloned human transporter using 40-80 pM [125I]RTI
Target sequence in this assay (P23975 whole entry): as the sequence (P23975 whole entry) above

[5] = target: T3, Sodium-dependent dopamine transporter (Homo sapiens, UniProt Q01959); assay: Binding affinity against cloned human dopamine transporter using 40-80 pM [125I]RTI.; in short: as §1
[6] = target: T3, Sodium-dependent dopamine transporter; assay: Inhibition of reuptake of [3H]DA (20 nM) by dopamine transporter
In short: (§2)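 Uptake used whole confluent cells: hSERT in HEK293; hDAT in C6, later HEK293. Cells were washed and scraped in PBS at 25 °C, then preincubated 10 min with drug in Krebs HEPES at 25 °C. [3H]5HT or [3H]DA was added at 20 nM final for 10 min, then filtered on 0.05% polyethylenimine-soaked filters. Six drug concentrations, each in triplicate.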

[7] = target: T3, Sodium-dependent dopamine transporter; assay: Ratio of dopamine uptake to dopamine binding
[8] = target: T2, Sodium-dependent serotonin transporter; assay: Inhibition of reuptake of [3H]5-HT (20 nM) by serotonin transporter; in short: as §2
Target sequence in this assay (P31645 whole entry): as the sequence (P31645 whole entry) above

[9] = target: Monoamine transporters; serotonin & dopamine (Homo sapiens) (UniProt P31645+Q01959); assay: Ratio of inhibition of serotonin uptake to inhibition of dopamine uptake; format: protein assay
[10] = Effective dose for generalization to 10 mg/kg cocaine in rat (value is standard error of the population of 88 independent determinations); format: functional
Mus musculus = species: Mus musculus; assay: Effective dose on 8 hr locomotor assay in mice (value is standard error of the population of 72 independent determinations); format: functional
In short: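 Groups of 8 nonhabituated male Swiss-Webster mice (Hsd:ND4, 2-3 months), dosed ip in 0.9% saline vehicle just before testing. Horizontal photobeam breaks counted in 10-min bins for 8 h from 0800 h, one mouse per chamber.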

[11] = target: T1, Sodium-dependent noradrenaline transporter; assay: Ratio of norepinephrine uptake to norepinephrine binding
Target sequence in this assay (P23975 whole entry, looked up): as the sequence (P23975 whole entry) above

Sequence of Monoamine transporters; serotonin & dopamine (Homo sapiens) (P31645 whole entry, looked up): as the sequence (P31645 whole entry) above
Sequence of Monoamine transporters; serotonin & dopamine (Homo sapiens) (Q01959 whole entry, looked up): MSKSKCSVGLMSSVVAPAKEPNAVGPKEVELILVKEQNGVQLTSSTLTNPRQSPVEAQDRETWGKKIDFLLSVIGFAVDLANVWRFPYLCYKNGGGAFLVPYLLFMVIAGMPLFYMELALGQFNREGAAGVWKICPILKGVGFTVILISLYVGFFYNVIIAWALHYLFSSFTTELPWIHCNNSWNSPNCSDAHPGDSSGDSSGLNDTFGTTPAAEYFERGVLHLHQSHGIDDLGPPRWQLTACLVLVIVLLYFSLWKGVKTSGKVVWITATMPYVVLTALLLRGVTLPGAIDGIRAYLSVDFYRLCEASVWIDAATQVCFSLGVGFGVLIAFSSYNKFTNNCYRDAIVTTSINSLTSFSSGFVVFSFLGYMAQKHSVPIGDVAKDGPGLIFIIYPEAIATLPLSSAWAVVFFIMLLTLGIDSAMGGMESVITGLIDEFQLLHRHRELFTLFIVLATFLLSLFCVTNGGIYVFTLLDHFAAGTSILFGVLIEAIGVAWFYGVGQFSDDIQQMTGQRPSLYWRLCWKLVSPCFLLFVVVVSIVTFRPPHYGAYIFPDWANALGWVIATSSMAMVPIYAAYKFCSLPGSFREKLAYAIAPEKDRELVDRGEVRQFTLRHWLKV
T3 sequence (Q01959 whole entry): as the sequence (Q01959 whole entry, looked up) above

CC(C)N(C)[C@H]1C[C@@H](c2ccc(Cl)c(Cl)c2)c2ccccc21
IC50 [1]: 1800 nM | Ki [2]: 73 nM | Ratio [3]: 25 | Ki [4]: 650 nM | Ki [5]: 680 nM | IC50 [6]: 960 nM | Ratio [7]: 1.4 | IC50 [8]: 1800 nM | Ratio [9]: 1.9

CCN[C@H]1C[C@@H](c2ccc(Cl)c(Cl)c2)c2ccccc21
IC50 [1]: 170 nM | Ki [2]: 4.7 nM | Ratio [3]: 4 | Ki [5]: 140 nM | IC50 [6]: 1000 nM | Ratio [7]: 11 | IC50 [8]: 19 nM | Ratio [9]: 0.02

CC(C)N(C)[C@@H]1C[C@@H](c2ccc(Cl)c(Cl)c2)c2ccccc21
IC50 [1]: 420 nM | Ki [2]: 44 nM | Ratio [3]: 34 | ED50 [10]: 3.3 mg/kg | Ki [4]: 260 nM | Ki [5]: 180 nM | ED50 (Mus musculus): 2.9 mg/kg | IC50 [6]: 190 nM | Ratio [7]: 1.1 | IC50 [8]: 1500 nM | Ratio [9]: 7.9

CC(C)N[C@@H]1C[C@@H](c2ccc(Cl)c(Cl)c2)c2ccccc21
IC50 [1]: 75 nM | Ki [2]: 93 nM | Ratio [3]: 2.6 | Ki [4]: 110 nM | Ki [5]: 32 nM | Ratio [11]: 0.68 | ED50 (Mus musculus): 3.1 mg/kg | IC50 [6]: 51 nM | Ratio [7]: 1.6 | IC50 [8]: 240 nM | Ratio [9]: 4.7

CCCN(C)[C@H]1C[C@@H](c2ccc(Cl)c(Cl)c2)c2ccccc21 (relative stereo)
IC50 [1]: 540 nM | Ki [2]: 200 nM | Ratio [3]: 4 | Ki [4]: 2000 nM | Ratio [11]: 0.27 | IC50 [6]: 1000 nM | Ratio [7]: 0.83 | IC50 [8]: 810 nM | Ratio [9]: 0.8

CC(C)(C)N[C@H]1C[C@@H](c2ccc(Cl)c(Cl)c2)c2ccccc21 (relative stereo)
IC50 [1]: 1800 nM | Ki [2]: 1700 nM | Ki [4]: 1100 nM | Ki [5]: 650 nM | Ratio [11]: 1.6 | IC50 [6]: 1500 nM | Ratio [7]: 2.3 | IC50 [8]: > 10000 nM

Clc1ccc([C@@H]2C[C@@H](NCc3ccccc3)c3ccccc32)cc1Cl (relative stereo)
IC50 [1]: 2600 nM | Ki [2]: 380 nM | Ki [4]: 460 nM | Ki [5]: 80 nM | ED50 (Mus musculus): > 20 mg/kg | IC50 [6]: 130 nM | Ratio [7]: 1.6 | IC50 [8]: > 10000 nM

CCCN[C@@H]1C[C@@H](c2ccc(Cl)c(Cl)c2)c2ccccc21 (relative stereo)
IC50 [1]: 130 nM | Ki [2]: 130 nM | Ratio [3]: 3.7 | ED50 [10]: 2.3 mg/kg | Ki [4]: 55 nM | Ki [5]: 220 nM | Ratio [11]: 2.4 | ED50 (Mus musculus): 8.1 mg/kg | IC50 [6]: 53 nM | Ratio [7]: 0.24 | IC50 [8]: 480 nM | Ratio [9]: 9.1

CCCN[C@H]1C[C@@H](c2ccc(Cl)c(Cl)c2)c2ccccc21 (relative stereo)
IC50 [1]: 630 nM | Ki [2]: 500 nM | Ratio [3]: 2.6 | Ki [4]: 540 nM | Ki [5]: 280 nM | Ratio [11]: 1.2 | IC50 [6]: 620 nM | Ratio [7]: 2.2 | IC50 [8]: 1300 nM | Ratio [9]: 2.1

CCN(C)[C@@H]1C[C@@H](c2ccc(Cl)c(Cl)c2)c2ccccc21 (relative stereo)
IC50 [1]: 150 nM | Ki [2]: 16 nM | Ratio [3]: 1.5 | Ki [4]: 250 nM | Ki [5]: 39 nM | Ratio [11]: 0.6 | ED50 (Mus musculus): 2.7 mg/kg | IC50 [6]: 270 nM | Ratio [7]: 6.9 | IC50 [8]: 24 nM | Ratio [9]: 0.089

Clc1ccc([C@@H]2C[C@H](NCc3ccccc3)c3ccccc32)cc1Cl (relative stereo)
IC50 [1]: > 10000 nM | Ki [2]: 2100 nM | Ki [4]: 4800 nM | Ki [5]: 1100 nM | IC50 [6]: 5300 nM | IC50 [8]: > 10000 nM

CN(C)[C@H]1C[C@@H](c2ccc(Cl)c(Cl)c2)c2ccccc21 (relative stereo)
IC50 [1]: 86 nM | Ki [2]: 2.4 nM | Ratio [3]: 2.3 | Ki [4]: 150 nM | Ki [5]: 63 nM | IC50 [6]: 550 nM | Ratio [7]: 8.7 | IC50 [8]: 5.5 nM | Ratio [9]: 0.01

CCN[C@@H]1C[C@@H](c2ccc(Cl)c(Cl)c2)c2ccccc21 (relative stereo)
IC50 [1]: 28 nM | Ki [2]: 2 nM | Ratio [3]: 6.5 | Ki [4]: 48 nM | Ki [5]: 8.1 nM | ED50 (Mus musculus): 1 mg/kg | IC50 [6]: 61 nM | Ratio [7]: 7.5 | IC50 [8]: 13 nM | Ratio [9]: 0.21

CN([C@@H]1C[C@@H](c2ccc(Cl)c(Cl)c2)c2ccccc21)C(C)(C)C (relative stereo)
IC50 [1]: 1000 nM | Ki [2]: 4700 nM | Ki [4]: 440 nM | Ki [5]: 890 nM | IC50 [6]: 2700 nM | Ratio [7]: 3 | IC50 [8]: > 10000 nM

CCN(C)[C@H]1C[C@@H](c2ccc(Cl)c(Cl)c2)c2ccccc21 (relative stereo)
IC50 [1]: 4400 nM | Ki [2]: 13 nM | Ratio [3]: 5.5 | Ki [4]: 2400 nM | Ki [5]: 660 nM | Ratio [11]: 1.8 | IC50 [6]: 530 nM | Ratio [7]: 0.8 | IC50 [8]: 72 nM | Ratio [9]: 0.14

CN(Cc1ccccc1)[C@H]1C[C@@H](c2ccc(Cl)c(Cl)c2)c2ccccc21 (relative stereo)
IC50 [1]: > 10000 nM | Ki [2]: 300 nM | Ratio [3]: 2.3 | Ki [4]: > 10000 nM | Ki [5]: > 10000 nM | IC50 [8]: 700 nM

CN(C)[C@@H]1C[C@@H](c2ccc(Cl)c(Cl)c2)c2ccccc21.O=C(O)/C=C\C(=O)O (relative stereo)
IC50 [1]: 34 nM | Ki [2]: 0.33 nM | ED50 [10]: 1.3 mg/kg | Ki [4]: 95 nM | Ki [5]: 19 nM | ED50 (Mus musculus): 2.4 mg/kg | IC50 [6]: 200 nM | IC50 [8]: 65 nM

CN(Cc1ccccc1)[C@@H]1C[C@@H](c2ccc(Cl)c(Cl)c2)c2ccccc21 (relative stereo)
IC50 [1]: 1600 nM | Ki [2]: 180 nM | Ratio [3]: 21 | Ki [4]: 2800 nM | Ki [5]: 120 nM | ED50 (Mus musculus): 5.7 mg/kg | IC50 [6]: 550 nM | Ratio [7]: 4.6 | IC50 [8]: 3700 nM | Ratio [9]: 6.7

CCCN(C)[C@@H]1C[C@@H](c2ccc(Cl)c(Cl)c2)c2ccccc21 (relative stereo)
IC50 [1]: 640 nM | Ki [2]: 91 nM | Ratio [3]: 2.1 | ED50 [10]: 1.5 mg/kg | Ki [4]: 400 nM | Ki [5]: 250 nM | Ratio [11]: 1.6 | ED50 (Mus musculus): 1.7 mg/kg | IC50 [6]: 340 nM | Ratio [7]: 1.4 | IC50 [8]: 190 nM | Ratio [9]: 0.56

CC(C)(C)N[C@@H]1C[C@@H](c2ccc(Cl)c(Cl)c2)c2ccccc21 (relative stereo)
IC50 [1]: 310 nM | Ki [2]: 740 nM | Ratio [3]: 4.2 | Ki [4]: 150 nM | Ki [5]: 130 nM | Ratio [11]: 2.1 | ED50 (Mus musculus): > 28 mg/kg | IC50 [6]: 370 nM | Ratio [7]: 2.8 | IC50 [8]: 3100 nM | Ratio [9]: 8.4

CN([C@H]1C[C@@H](c2ccc(Cl)c(Cl)c2)c2ccccc21)C(C)(C)C (relative stereo)
IC50 [1]: > 10000 nM | Ki [2]: > 10000 nM | Ki [4]: 2200 nM | Ki [5]: 2800 nM | IC50 [6]: > 10000 nM

CC(C)N[C@H]1C[C@@H](c2ccc(Cl)c(Cl)c2)c2ccccc21 (relative stereo)
IC50 [1]: 1500 nM | Ki [2]: 130 nM | Ratio [3]: 2.3 | Ki [4]: 3500 nM | Ki [5]: 450 nM | Ratio [11]: 0.43 | IC50 [6]: 1400 nM | Ratio [7]: 3.1 | IC50 [8]: 300 nM | Ratio [9]: 0.21

CN(C)[C@@H]1C[C@@H](c2ccc(Cl)c(Cl)c2)c2ccccc21 (relative stereo)
Ratio [3]: 200 | Ratio [7]: 11 | Ratio [9]: 0.033

CN[C@@H]1C[C@@H](c2ccc(Cl)c(Cl)c2)c2ccccc21 (relative stereo) [(R,S)-INDATRALINE]
ED50 (Mus musculus): 1.2 mg/kg

CN(C)[C@@H]1C[C@@H](c2ccc(Cl)c(Cl)c2)c2ccccc21 (stereo in doubt; (+)) [listing 1 of 2 here]
IC50 [1]: 21 nM | Ki [2]: 0.06 nM | Ki [4]: 52 nM | Ki [5]: 8.7 nM | ED50 (Mus musculus): 0.96 mg/kg | IC50 [6]: 120 nM | IC50 [8]: 6.3 nM

CN(C)[C@@H]1C[C@@H](c2ccc(Cl)c(Cl)c2)c2ccccc21 (stereo in doubt; (+)) [listing 2 of 2 here]
Ratio [3]: 110 | Ratio [7]: 14 | Ratio [9]: 0.053

CN(C)[C@@H]1C[C@@H](c2ccc(Cl)c(Cl)c2)c2ccccc21 (stereo in doubt; (-)) [listing 1 of 2 here]
IC50 [1]: 130 nM | Ki [2]: 3.6 nM | Ki [4]: 130 nM | Ki [5]: 38 nM | IC50 [6]: 650 nM | IC50 [8]: 130 nM

CN(C)[C@@H]1C[C@@H](c2ccc(Cl)c(Cl)c2)c2ccccc21 (stereo in doubt; (-)) [listing 2 of 2 here]
Ratio [7]: 17 | Ratio [9]: 0.02

COC(=O)[C@H]1[C@@H](OC(=O)c2ccccc2)C[C@@H]2CC[C@H]1N2C [COCAINE]
ED50 [10]: 3.61 mg/kg | ED50 (Mus musculus): 7.92 mg/kg
